Experimental data from publication PMC12324215 (bioRxiv, 2025).

What was measured:
Tpx WT/inhibitor complex = target: T1, Tpx WT/inhibitor complex (Trypanosoma brucei brucei, UniProt O77404); experiment: SEC-MALS of Tpx/inhibitor complexes; type: binding, T. brucei; details: SEC-MALS at 100 μM protein concentration
T1 sequence (O77404 with tags, fused parts or gaps): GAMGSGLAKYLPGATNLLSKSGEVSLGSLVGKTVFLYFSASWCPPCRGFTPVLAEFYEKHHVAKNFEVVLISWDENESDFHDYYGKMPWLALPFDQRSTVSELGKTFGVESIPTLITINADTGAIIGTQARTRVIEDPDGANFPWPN
Method in brief: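 Covalent complexes were formed as for ITC (TCEP-reduced Tpx, 3-fold excess inhibitor, 30 min, 25 °C) and SEC-purified. 100 µM complex was run on Superdex 75 10/300 in 25 mM NaPi pH 7.5, 150 mM NaCl at 0.5 ml/min, room temperature. Molar mass came from multi-angle light scattering plus refractive index detection, using a Zimm model.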

[1] = test system: T. brucei brucei 449 (strain: Lister 427, bloodstream form); experiment: Trypanosome cell survival assay; type: cell-based; details: Trypanosoma brucei, 24 h, read-out: EC50 (24 h)

oligomeric state of Tpx/inhibitor complex (Tpx WT/inhibitor complex)	Compound	EC50 [1] [nM]
remained monomeric	O=c1[nH]c(CCl)nc2scc(-c3ccc(C(F)(F)F)cc3)c12 [CtFT, 2-(Chloromethyl)-5-(4-(trifluoromethyl)phenyl)thieno[2,3-d]pyrimidin-4(3H)-one]	2200 ± 600
–	O=c1[nH]c(CCl)nc2scc(-c3ccccc3)c12 [CPT, 2-(Chloromethyl)-5-phenylthieno[2,3-d]pyrimidin-4(3H)-one]	600 ± 300
